Published values from different studies.
Lines come from different studies, so protocols differ. pIC50: −log10 of the molar value.
Observed: cell growth or viability

Compound	cell line	assay	conditions	measurement	value
COc1ccc(-c2ccc(-c3ccc(C(=N)N)nc3)s2)cc1	SNB-75	SRB	–	GI50	1550 nM
COc1ccc(C2=Nn3c(NN=C4C(=O)Nc5ccc(OC)cc54)nnc3SC2)cc1	UACC-257	SRB	10 µM	inhibition	20%
Cc1ccc(C)c(COc2cc(NC(=O)c3ccc4c(c3)OCO4)ccc2N(C)S(C)(=O)=O)c1	HCC 2998	SRB	48 h	GI50	120 nM
S=C([S][Au-][P+](CCCCCC[P+]([Au-][S]C(=S)n1cccn1)(c1ccccc1)c1ccccc1)(c1ccccc1)c1ccccc1)n1cccn1	HCC 2998	–	–	GI50	759 nM
COc1cccc(Oc2ccccc2NC(=O)CNC(=O)c2cccc3ccccc23)c1	HCC 2998	SRB	48 h	GI50	1260 nM
CC(C)C[C@H](NC(=O)[C@H](Cc1ccccc1)NC(=O)c1cnccn1)B(O)O	OCI-AML-5	ATP luminescence	–	pIC50	7.74
COc1cc(OC)cc(-c2cn(-c3cc(=O)oc4ccc(Br)cc34)nn2)c1	CCRF-CEM	–	48 h	CC50	10500 nM
Cc1cc(C)n(C(=S)[S][Au][PH](CCCCCC[PH]([Au][S]C(=S)n2nc(C)cc2C)(c2ccccc2)c2ccccc2)(c2ccccc2)c2ccccc2)n1	HCC 2998	–	–	GI50	252 nM
COc1cc(-c2cn(-c3ccccc3)nn2)cc(OC)c1OC	CCRF-CEM	–	48 h	CC50	34600 nM
COc1cc(-c2ccc(-c3ccc(C(=N)N)nc3)s2)cc(OC)c1OC	SNB-75	SRB	–	GI50	1500 nM
O=C1Nc2ccccc2C1=NNc1nnc2n1N=C(c1ccccc1)CS2	SNB-75	SRB	10 µM	inhibition	35%
Oc1ccc(Nc2nc(-c3ccc(Cl)cc3)cs2)cc1	A375M	MTS	24 h	pIC50	< 4.00
